Measurements collected from several papers.
Compare with care: the assays were run in different laboratories.
Effect on: cell growth or viability

O=C(N/N=C/c1c(O)ccc2ccccc12)c1cc(-c2ccc3ccccc3c2)n[nH]1  IC50 (1205Lu; MTS; 48 h): 5800 nM
COc1cc2c(Oc3ccc(NC(=O)C4(C(=O)Nc5ccc(F)cc5)CC4)cc3F)ccnc2cc1OCCCN1CCOCC1  IC50 (BJ; 72 h): 180 nM
COc1cc(Nc2nccc(-c3cnn4nc(OC)ccc34)n2)cc(C(F)(F)F)c1  IC50 (HuTu80; ATP luminescence): 150 nM
Oc1ccc(Nc2nc(-c3ccc(Cl)cc3)cs2)cc1  IC50 (1205Lu; MTS; 24 h): > 100000 nM
COc1cccc2c1C(=O)c1c(O)c3c(c(O)c1C2=O)C[C@@](O)(C(=O)CO)C[C@@H]3O[C@H]1C[C@H](N)[C@H](O)[C@H](C)O1  IC50 (WI-38 VA13; MTT; 48 h): 0.22 µg/mL
CC(=O)O[C@H]1C(=O)[C@@]2(C)[C@H]([C@H](OC(=O)c3ccccc3)[C@]3(O)C[C@H](OC(=O)[C@H](O)[C@@H](NC(=O)c4ccccc4)c4ccccc4)C(C)=C1C3(C)C)[C@]1(OC(C)=O)CO[C@@H]1C[C@@H]2O  IC50 (LN-18): 1 µg/mL
COc1cccc2c1C(=O)c1c(O)c3c(c(O)c1C2=O)C[C@@](O)(C(=O)CO)C[C@@H]3O[C@H]1C[C@H](N)[C@H](O)[C@H](C)O1  IC50 (4T1.2; MTT; 48 h): 0.272 µg/mL
C[C@@H](Oc1cc(-c2cnn(C3CCNCC3)c2)cnc1N)c1c(Cl)ccc(F)c1Cl  IC50 (BJ; 72 h): 2110 nM
C[C@H]1O[C@@H](n2cc(F)c(=O)[nH]c2=O)[C@H](O)[C@@H]1O  IC50 (IOSE-144; CCK-8; 48 h): 16500 nM
C[C@@H](Oc1cc(-c2cnn(C3CCNCC3)c2)cnc1N)c1c(Cl)ccc(F)c1Cl  IC50 (SW-1736; MTT; 72 h): 2500 nM
Cc1cc(Nc2ncc(Cl)c(Nc3ccccc3S(=O)(=O)C(C)C)n2)c(OC(C)C)cc1C1CCNCC1  IC50 (BJ; 72 h): 2600 nM
C[C@H]1[C@@H](O)O[C@@H]2O[C@@]3(C)CC[C@H]4[C@H](C)CC[C@@H]1[C@@]24OO3  IC50 (IOSE-144; CCK-8; 48 h): > 50000 nM
